In brackets after ≈: the same amount, converted by molar mass. Activity calls are given as the source filed them. No cut-off for these calls is given here.
Columns and labels:
[1] = (§1) Cytotoxicity against human Hep G2 cells after 3 days by MTT method; assay type: functional, cell-based; details: HepG2, 72 h
Summary of the method: (§2)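 Freshly trypsinized cells seeded at 5000-10 000 per well; compounds added from DMSO stocks. After 3 days in culture, attached cells incubated with MTT ([…], 1 h), solubilized in DMSO, absorbance read at 550 nm. IC50 = concentration reducing cell growth by 50%. Mean of two to three separate experiments, each in triplicate.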

[2] = (§3) Cytotoxicity against human Hep3B cells after 3 days by MTT method; assay type: functional, cell-based, Hep 3B2; details: 72 h; summary of the method: as §2
[3] = system: MCF7; assay: Cytotoxicity against human MCF7 cells after 3 days by MTT method; assay type: functional, cell-based; summary of the method: as §2
[4] = system: MDA-MB-231; assay: Cytotoxicity against human MDA-MB-231 cells after 3 days by MTT method; assay type: functional, cell-based; summary of the method: as §2
[5] = system: A549; assay: Cytotoxicity against human A549 cells after 3 days by MTT method; assay type: functional, cell-based; summary of the method: as §2
[6] = system: HepG2; assay: as §1; assay type: functional, cell-based; summary of the method: as §2
[7] = system: Hep 3B2; assay: as §3; assay type: functional, cell-based; summary of the method: as §2

In the case of `C[C@H]1[C@H](C)CC[C@@]23CC[C@@]4(C)[C@]5(C)CC[C@@H]6[C@](C)(CC[C@H](O)[C@@]6(C)CO)[C@H]5CC(=O)[C@]4(OC2)[C@H]13` [MICROFOKIENOXANE C], the IC50 [1] was 3.8 µg/mL (≈ 8.04 µM), the IC50 [2] was 4.5 µg/mL (≈ 9.52 µM) and the Activity [3] was “inactive”. For the same compound, the Activity [4] was “inactive” and the Activity [5] was “inactive”.
For `C[C@H]1[C@H](C)CC[C@@]23CC[C@]4(C)[C@@](C=C[C@@H]5[C@@]6(C)CC[C@H](O)[C@@](C)(CO)[C@@H]6CC[C@]54C)(OC2)[C@H]13`, the Activity [6] was “inactive”, the Activity [7] was “inactive” and the Activity [3] was “inactive”. For the same compound, the Activity [4] was “inactive” and the Activity [5] was “inactive”.
In the case of `CO[C@@H]1C=C2[C@@H]3[C@@H](C)[C@H](C)CC[C@]3(CO)CC[C@@]2(C)[C@]2(C)CC[C@H]3C(C)(C)[C@@H](O)CC[C@]3(C)[C@@H]12`, the IC50 [1] was 4.6 µg/mL (≈ 9.73 µM), the Activity [7] was “inactive” and the Activity [3] was “inactive”. The Activity [4] was “inactive” and the Activity [5] was “inactive”.
In the case of `C[C@H]1[C@H](C)CC[C@]23CO[C@@]4(C=C[C@@H]5[C@@]6(C)CC[C@H](O)C(C)(C)[C@@H]6CC[C@@]5(C)[C@]4(C)C[C@@H]2O)[C@H]13`, the Activity [6] was “inactive”, the Activity [7] was “inactive” and the Activity [3] was “inactive”. The Activity [4] was “inactive” and the Activity [5] was “inactive”.
For `COC(=O)/C=C/c1ccc(O)cc1`, the Activity [6] was “inactive”, the Activity [7] was “inactive” and the Activity [3] was “inactive”. The Activity [4] was “inactive” and the Activity [5] was “inactive”.
For `CC1(C)CC[C@@]23CC[C@]4(C)[C@@](C=C[C@@H]5[C@@]6(C)CC[C@H](O)C(C)(C)[C@@H]6CC[C@]54C)(OC2)[C@@H]3C1`, the Activity [6] was “inactive”, the Activity [7] was “inactive” and the Activity [3] was “inactive”. For the same compound, the Activity [4] was “inactive” and the Activity [5] was “inactive”.
For `C=C(CO)[C@@H]1CC[C@]2(CO)CC[C@]3(C)[C@H](CC[C@@H]4[C@@]5(C)CC[C@H](O)C(C)(C)[C@@H]5CC[C@]43C)[C@@H]12`, the Activity [6] was “inactive”, the Activity [7] was “inactive” and the Activity [3] was “inactive”. The Activity [4] was “inactive” and the Activity [5] was “inactive”.
For `CC1(C)C(=O)CC[C@]2(C)[C@H]3C=C[C@]45OC[C@@]6(CC[C@](C)(CO)C[C@H]64)CC[C@@]5(C)[C@]3(C)CC[C@@H]12`, the Activity [6] was “inactive”, the Activity [7] was “inactive” and the Activity [3] was “inactive”. For the same compound, the Activity [4] was “inactive” and the Activity [5] was “inactive”.
In the case of `CO[C@@H]1C=C2[C@@H]3[C@@H](C)[C@H](C)CC[C@]3(C)CC[C@@]2(C)[C@]2(C)CC[C@H]3C(C)(C)[C@@H](O)CC[C@]3(C)[C@@H]12`, the Activity [6] was “inactive”, the Activity [7] was “inactive” and the Activity [3] was “inactive”. The Activity [4] was “inactive” and the Activity [5] was “inactive”.
In the case of `C[C@H]1[C@H](C)CC[C@@]23CC[C@]4(C)[C@@](C=C[C@@H]5[C@@]6(C)CC[C@H](O)C(C)(C)[C@@H]6CC[C@]54C)(OC2)[C@H]13`, the Activity [6] was “inactive”, the Activity [7] was “inactive” and the Activity [3] was “inactive”. The Activity [4] was “inactive” and the Activity [5] was “inactive”.
For `O=c1c(O)c(-c2ccc(O)cc2)oc2cc(O)cc(O)c12`, the Activity [6] was “inactive”, the Activity [7] was “inactive” and the Activity [3] was “inactive”. The Activity [4] was “inactive” and the Activity [5] was “inactive”.
In the case of `C=C(CO)[C@@H]1CC[C@]2(C)CC[C@]3(C)[C@H](CC[C@@H]4[C@@]5(C)CC[C@H](O)C(C)(C)[C@@H]5CC[C@]43C)[C@@H]12`, the Activity [6] was “inactive”, the Activity [7] was “inactive” and the Activity [3] was “inactive”. The Activity [4] was “inactive” and the Activity [5] was “inactive”.
For `C[C@H]1[C@H](C)CC[C@]2(CO)CC[C@]3(C)C(=CC[C@@H]4[C@@]5(C)CC[C@H](O)C(C)(C)[C@@H]5CC[C@]43C)[C@H]12`, the Activity [6] was “inactive”, the Activity [7] was “inactive” and the Activity [3] was “inactive”. For the same compound, the Activity [4] was “inactive” and the Activity [5] was “inactive”.
With `Oc1cc(O)c2c(c1)O[C@H](c1ccc(O)c(O)c1)[C@H](O)C2` the Activity [6] was “inactive”, the Activity [7] was “inactive” and the Activity [3] was “inactive”. The Activity [4] was “inactive” and the Activity [5] was “inactive”.
